Source: ChEMBL document CHEMBL5705906 (Nat Commun, 2017)
Calls of active or inactive are those of the source. The calls are words filed in the database; no cut-off is given here.

Experiments:
PC-9 [1] = experiment: Inhibition of EGFR T790M/del19 mutant in human PC-9 cells assessed as reduction in ERK phosphorylation at 10 to 1000 nM by Western blotting analysis; format: cell-based; details: dose 10-1000 nM
BaF3 [2] = experiment: Inhibition of EGFR-C797S/T790M/L858R mutant expressed in mouse BaF3 cells assessed as inhibition of Akt phosphorylation at 10 to 1000 nM incubated for 6 hrs by Western blotting analysis; format: cell-based; details: dose 10-1000 nM
How it was run: (§1)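 Ba/F3 cells expressing EGFR-L858R-series mutants treated with inhibitors for 6 h. SDS lysates quantified by BCA, run on SDS-PAGE and blotted to PVDF. Probed for phospho-EGFR (Tyr1068), total EGFR and downstream phospho-proteins.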

BaF3 [3] = format: cell-based; details: Mus musculus, dose 10-1000 nM, time 6.0 hrs
[4] = system: Epidermal growth factor receptor (Homo sapiens), P00533 [UNDEFINED MUTATION]; details: PC-9, dose 10-1000 nM
BaF3 [5] = experiment: Inhibition of EGFR-del19 mutant in mouse BaF3 cells assessed as inhibition of ERK phosphorylation at 10 to 1000 nM incubated for 6 hrs by Western blotting analysis; format: cell-based; details: dose 10-1000 nM
How it was run: (§2)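 Ba/F3 cells carrying the stated EGFR mutant were made IL-3-independent after 1 week of 7 µM blasticidin selection. They were grown in low-glucose DMEM with 10% FBS and exposed to inhibitor for 6 h. Cells were washed in cold PBS, lysed in SDS buffer (100 mM Tris, 1% SDS, 10% glycerol) and boiled 5 min. Protein was measured by BCA, run on SDS-PAGE, transferred to PVDF, blocked in 5% BSA or milk/TBS-T, and immunoblotted.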

[6] = system: Epidermal growth factor receptor (Homo sapiens), P00533 [UNDEFINED MUTATION]; details: PC-9, dose 10-1000 nM; remark: listed apart in the source
[7] = system: Epidermal growth factor receptor (Homo sapiens), P00533 [UNDEFINED MUTATION]; details: MGH121, dose 10-1000 nM
[8] = Cytotoxicity against mouse Ba/F3 EGFR-Del19/T790M/C797S cells assessed as inhibition of cell viability by measuring fold change at 30 nM incubated for 72 hrs in presence of cetuximab by CellTiter-Glo assay relative to AP26113-analog alone; format: functional
BaF3 [9] = format: cell-based; details: Mus musculus, dose 10-1000 nM, time 6.0 hrs; remark: listed apart in the source
BaF3 [10] = experiment: Inhibition of EGFR-C797S/T790M/L858R mutant in mouse BaF3 cells assessed as inhibition of S6 phosphorylation at 10 to 1000 nM incubated for 6 hrs by Western blotting analysis; format: cell-based; details: dose 10-1000 nM; how it was run: as §1
BaF3 [11] = experiment: Inhibition of EGFR-T790M/del19 mutant in mouse BaF3 cells assessed as inhibition of Akt phosphorylation at 10 to 1000 nM incubated for 6 hrs by Western blotting analysis; format: cell-based; details: dose 10-1000 nM; how it was run: as §2
PC-9 [12] = experiment: Inhibition of EGFR T790M/del19 mutant in human PC-9 cells assessed as reduction in S6 phosphorylation at 10 to 1000 nM by Western blotting analysis; format: cell-based; details: dose 10-1000 nM
BaF3 [13] = experiment: Inhibition of EGFR-C797S/T790M/L858R mutant expressed in mouse BaF3 cells assessed as inhibition of ERK phosphorylation at 10 to 1000 nM incubated for 6 hrs by Western blotting analysis; format: cell-based; details: dose 10-1000 nM; how it was run: as §1
BaF3 [14] = experiment: Inhibition of EGFR-del19 mutant in mouse BaF3 cells assessed as inhibition of S6 phosphorylation at 10 to 1000 nM incubated for 6 hrs by Western blotting analysis; format: cell-based; details: dose 10-1000 nM; how it was run: as §2
[15] = system: Epidermal growth factor receptor (Homo sapiens), P00533 [UNDEFINED MUTATION]; details: PC-9, dose 10-1000 nM; remark: listed apart in the source
PC-9 [16] = experiment: Inhibition of EGFR T790M/del19 mutant in human PC-9 cells assessed as reduction in EGFR phosphorylation at 10 to 1000 nM by Western blotting analysis; format: cell-based; details: dose 10-1000 nM
BaF3 [17] = experiment: Inhibition of EGFR-C797S/T790M/del19 mutant in mouse BaF3 cells assessed as reduction in Akt phosphorylation incubated for 6 hrs by Western blotting analysis; format: cell-based
[18] = system: Epidermal growth factor receptor (Homo sapiens), P00533 [UNDEFINED MUTATION]; details: PC-9, dose 10-1000 nM; remark: listed apart in the source
[19] = system: Epidermal growth factor receptor (Homo sapiens), P00533 [UNDEFINED MUTATION]; details: PC-9, dose 10-1000 nM; remark: listed apart in the source
BaF3 [20] = experiment: Inhibition of EGFR-C797S/T790M/L858R mutant in mouse BaF3 cells assessed as inhibition of EGFR phosphorylation at 10 to 1000 nM incubated for 6 hrs by Western blotting analysis; format: cell-based; details: dose 10-1000 nM; how it was run: as §1
BaF3 [21] = experiment: Inhibition of EGFR-T790M/del19 mutant in mouse BaF3 cells assessed as inhibition of S6 phosphorylation at 10 to 1000 nM incubated for 6 hrs by Western blotting analysis; format: cell-based; details: dose 10-1000 nM; how it was run: as §2
[22] = system: Epidermal growth factor receptor (Homo sapiens), P00533 [UNDEFINED MUTATION]; details: MGH121, dose 10-1000 nM; remark: listed apart in the source
[23] = system: Epidermal growth factor receptor (Homo sapiens), P00533 [UNDEFINED MUTATION]; details: PC-9, dose 10-1000 nM; remark: listed apart in the source
[24] = system: Epidermal growth factor receptor (Homo sapiens), P00533 [UNDEFINED MUTATION]; details: PC-9, dose 10-1000 nM; remark: listed apart in the source
BaF3 [25] = experiment: Inhibition of EGFR-C797S/T790M/del19 mutant in mouse BaF3 cells assessed as reduction in S6 phosphorylation incubated for 6 hrs by Western blotting analysis; format: cell-based; how it was run: as §2
[26] = system: Epidermal growth factor receptor (Homo sapiens), P00533 [UNDEFINED MUTATION]; details: MGH121, dose 10-1000 nM; remark: listed apart in the source
[27] = Cytotoxicity against mouse Ba/F3 EGFR-Del19/T790M/C797S cells assessed as inhibition of cell viability incubated for 72 hrs by CellTiter-Glo assay; format: functional, cell-based
BaF3 [28] = format: cell-based; details: Mus musculus, dose 10-1000 nM, time 6.0 hrs; remark: listed apart in the source
BaF3 [29] = format: cell-based; details: Mus musculus, dose 10-1000 nM, time 6.0 hrs; remark: listed apart in the source
[30] = system: Epidermal growth factor receptor (Homo sapiens), P00533 [UNDEFINED MUTATION]; details: PC-9, dose 10-1000 nM; remark: listed apart in the source
BaF3 [31] = experiment: Inhibition of EGFR-T790M/del19 mutant in mouse BaF3 cells assessed as inhibition of EGFR phosphorylation at 10 to 1000 nM incubated for 6 hrs by Western blotting analysis; format: cell-based; details: dose 10-1000 nM; how it was run: as §2
BaF3 [32] = experiment: Inhibition of EGFR-del19 mutant in mouse BaF3 cells assessed as inhibition of Akt phosphorylation at 10 to 1000 nM incubated for 6 hrs by Western blotting analysis; format: cell-based; details: dose 10-1000 nM; how it was run: as §2
BaF3 [33] = experiment: Inhibition of EGFR-C797S/T790M/del19 mutant in mouse BaF3 cells assessed as reduction in EGFR phosphorylation incubated for 6 hrs by Western blotting analysis; format: cell-based
BaF3 [34] = experiment: Inhibition of EGFR-T790M/del19 mutant in mouse BaF3 cells assessed as inhibition of ERK phosphorylation at 10 to 1000 nM incubated for 6 hrs by Western blotting analysis; format: cell-based; details: dose 10-1000 nM; how it was run: as §2
[35] = system: Epidermal growth factor receptor (Homo sapiens), P00533 [UNDEFINED MUTATION]; details: MGH121, dose 10-1000 nM; remark: listed apart in the source
PC-9 [36] = experiment: Inhibition of EGFR T790M/del19 mutant in human PC-9 cells assessed as reduction in Akt phosphorylation at 10 to 1000 nM by Western blotting analysis; format: cell-based; details: dose 10-1000 nM
BaF3 [37] = experiment: Inhibition of EGFR-C797S/T790M/del19 mutant in mouse BaF3 cells assessed as reduction in ERK phosphorylation incubated for 6 hrs by Western blotting analysis; format: cell-based

Chain of Epidermal growth factor receptor (Homo sapiens), P00533 [UNDEFINED MUTATION] (P00533 whole entry, looked up, stated change not applied): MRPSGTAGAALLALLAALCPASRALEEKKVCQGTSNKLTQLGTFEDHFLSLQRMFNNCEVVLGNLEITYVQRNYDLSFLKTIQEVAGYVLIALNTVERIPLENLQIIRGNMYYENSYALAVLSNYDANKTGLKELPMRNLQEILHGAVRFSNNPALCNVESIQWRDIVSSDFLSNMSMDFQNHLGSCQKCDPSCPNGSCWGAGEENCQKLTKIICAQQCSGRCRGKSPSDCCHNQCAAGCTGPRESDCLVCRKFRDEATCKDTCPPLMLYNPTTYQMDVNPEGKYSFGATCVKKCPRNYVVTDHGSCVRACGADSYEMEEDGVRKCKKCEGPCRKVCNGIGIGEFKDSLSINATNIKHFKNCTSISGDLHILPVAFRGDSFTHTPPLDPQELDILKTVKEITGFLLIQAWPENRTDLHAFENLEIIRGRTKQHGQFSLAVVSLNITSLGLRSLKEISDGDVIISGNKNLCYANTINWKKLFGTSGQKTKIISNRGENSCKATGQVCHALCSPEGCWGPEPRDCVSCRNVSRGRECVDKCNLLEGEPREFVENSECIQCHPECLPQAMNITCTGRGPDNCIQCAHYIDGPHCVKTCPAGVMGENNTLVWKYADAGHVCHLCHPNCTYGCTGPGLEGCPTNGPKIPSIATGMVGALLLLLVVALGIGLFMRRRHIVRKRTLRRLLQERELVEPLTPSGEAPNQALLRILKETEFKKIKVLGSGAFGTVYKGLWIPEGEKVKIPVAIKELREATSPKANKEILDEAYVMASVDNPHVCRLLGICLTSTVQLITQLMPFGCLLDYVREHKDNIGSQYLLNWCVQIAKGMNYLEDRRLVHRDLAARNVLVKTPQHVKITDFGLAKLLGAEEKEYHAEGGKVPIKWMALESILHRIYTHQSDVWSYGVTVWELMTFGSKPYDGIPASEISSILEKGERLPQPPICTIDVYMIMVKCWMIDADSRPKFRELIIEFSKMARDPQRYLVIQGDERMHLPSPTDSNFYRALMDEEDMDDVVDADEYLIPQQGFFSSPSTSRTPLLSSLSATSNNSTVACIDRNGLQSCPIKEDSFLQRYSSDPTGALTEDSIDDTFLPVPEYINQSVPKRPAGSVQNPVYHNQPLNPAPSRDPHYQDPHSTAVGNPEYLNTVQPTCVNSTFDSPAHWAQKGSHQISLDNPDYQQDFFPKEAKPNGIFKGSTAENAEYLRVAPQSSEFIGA

With `COc1cc(N2CCC(N(C)C)CC2)ccc1Nc1ncc(Cl)c(Nc2ccccc2P(C)(C)=O)n1` the inhibition (PC-9 [1]) was “Active”, the inhibition (BaF3 [2]) was “Active” and the inhibition (BaF3 [3]) was “Active”. The inhibition [4] was “Active”, the inhibition (BaF3 [5]) was “Active” and the inhibition [6] was “Active”. The inhibition [7] was “Active”, the “fold change (FC)” value [8] was roughly 3 and the inhibition (BaF3 [9]) was “Active”. For the same molecule, the inhibition (BaF3 [10]) was “Active”, the inhibition (BaF3 [11]) was “Active” and the inhibition (PC-9 [12]) was “Active”. The inhibition (BaF3 [13]) was “Active”, the inhibition (BaF3 [14]) was “Active” and the inhibition [15] was “Active”. For the same molecule, the inhibition (PC-9 [16]) was “Active”, the inhibition (BaF3 [17]) was “Active” and the inhibition [18] was “Active”. The inhibition [19] was “Active”, the inhibition (BaF3 [20]) was “Active” and the inhibition (BaF3 [21]) was “Active”. For the same molecule, the inhibition [22] was “Active”, the inhibition [23] was “Active” and the inhibition [24] was “Active”. For the same molecule, the inhibition (BaF3 [25]) was “Active”, the inhibition [26] was “Active” and the IC50 [27] was 0.0591 µM. For the same molecule, the inhibition (BaF3 [28]) was “Active”, the inhibition (BaF3 [29]) was “Active” and the inhibition [30] was “Active”. For the same molecule, the inhibition (BaF3 [31]) was “Active”, the inhibition (BaF3 [32]) was “Active” and the inhibition (BaF3 [33]) was “Active”. The inhibition (BaF3 [34]) was “Active”, the inhibition [35] was “Active” and the inhibition (PC-9 [36]) was “Active”. For the same molecule, the inhibition (BaF3 [37]) was “Active”.
